# “Also recorded” adds a separate entry of the source.
# Key:
# SARS-CoV-2 3CL^pro [1] = target: T1, SARS-CoV-2 3CL^pro (Severe acute respiratory syndrome coronavirus 2, UniProt P0DTD1); assay: biochemical; assay type: biochemical; details: for inhibition at 100 µM: read-out: inhibition against SARS-CoV-2 3CLpro
# HCoV-229E 3CL^pro = HCoV-229E 3CL^pro (Human coronavirus 229E, UniProt P0C6X1); assay: biochemical
# SARS-CoV-2 3CL^pro [2] = target: T1, SARS-CoV-2 3CL^pro; assay: Fluorescence quenching assay; assay type: binding; details: 3 μM 3CLpro
# SARS-CoV-2 3CL^pro [3] = target: T1, SARS-CoV-2 3CL^pro; assay type: biochemical
# SARS-CoV-2 3CL^pro [4] = target: T1, SARS-CoV-2 3CL^pro; assay: Enzymatic inhibition assay in the presence of DTT or GSH; assay type: biochemical; details: 10 μM compound
# How it was run: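 The thiol-dependence FRET assay preincubated SARS-CoV-2 3CLpro with test compound in reaction buffer (0.1 M PBS, 1 mM EDTA, pH 7.4), with 4 mM DTT or 1 mM GSH, or without either.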
# SARS-CoV-2 3CL^pro [5] = target: T1, SARS-CoV-2 3CL^pro; assay: CD spectroscopy, secondary structure content by CDNN; details: 20 μM 3CLpro
# [6] = target: T2, human chymotrypsin C (CTRC) (Homo sapiens, UniProt Q99895); assay: Human protease selectivity: CTRC inhibition; assay type: biochemical; details: 0, 1, 10, 100 μM
# T2 sequence (Q99895 30-268): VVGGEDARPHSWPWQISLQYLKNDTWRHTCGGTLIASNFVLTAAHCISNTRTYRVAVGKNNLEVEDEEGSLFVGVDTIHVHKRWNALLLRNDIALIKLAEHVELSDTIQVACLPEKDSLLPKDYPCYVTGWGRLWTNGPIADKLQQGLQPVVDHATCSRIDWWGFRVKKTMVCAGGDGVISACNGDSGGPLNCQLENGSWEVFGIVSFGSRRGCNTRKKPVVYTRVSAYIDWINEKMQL
# [7] = target: Dipeptidyl peptidase IV (DPP-IV) (Homo sapiens, UniProt P27487); assay: Human protease selectivity: DPP-IV inhibition in human plasma with GP-BAN probe; assay type: biochemical; details: 0, 1, 10, 100 μM
# How it was run: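 Human plasma served as the DPP-IV source and was incubated 1 h with test compound at 0, 1, 10 or 100 μM in 0.1 M PBS, pH 7.4, 1 mM EDTA. Adding the DPP-IV-selective fluorogenic probe at 100 µM started the reaction. Fluorescence (ex 430 nm, em 535 nm) was read immediately over 20 min.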
# SARS-CoV-2 = details: Huh7-ACE2, HeLa-ACE2 and A549-ACE2 cells; in the micromolar range, similar to Remdesivir; cited from earlier work
# Dipeptidyl peptidase IV (DPP-IV), sequence (P27487 39-766): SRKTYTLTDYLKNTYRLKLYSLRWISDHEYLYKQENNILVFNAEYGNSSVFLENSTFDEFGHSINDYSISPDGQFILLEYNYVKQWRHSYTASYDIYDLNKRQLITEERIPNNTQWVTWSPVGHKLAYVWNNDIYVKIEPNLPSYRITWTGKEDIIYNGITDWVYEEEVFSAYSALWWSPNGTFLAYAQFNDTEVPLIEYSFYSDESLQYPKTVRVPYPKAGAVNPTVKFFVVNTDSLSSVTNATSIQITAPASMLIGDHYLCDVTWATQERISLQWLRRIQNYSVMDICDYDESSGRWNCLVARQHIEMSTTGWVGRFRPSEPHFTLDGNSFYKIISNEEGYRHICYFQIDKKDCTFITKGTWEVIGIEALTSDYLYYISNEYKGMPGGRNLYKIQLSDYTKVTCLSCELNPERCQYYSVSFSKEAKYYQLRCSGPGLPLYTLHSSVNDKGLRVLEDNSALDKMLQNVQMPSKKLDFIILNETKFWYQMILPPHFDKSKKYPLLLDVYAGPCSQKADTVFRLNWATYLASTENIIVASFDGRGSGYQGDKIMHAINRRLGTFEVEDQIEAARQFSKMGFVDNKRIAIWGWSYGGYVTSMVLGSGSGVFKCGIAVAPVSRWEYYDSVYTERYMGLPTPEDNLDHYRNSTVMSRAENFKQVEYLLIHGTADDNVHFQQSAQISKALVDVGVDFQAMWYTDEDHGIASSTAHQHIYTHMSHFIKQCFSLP
# HCoV-229E 3CL^pro, sequence (P0C6X1 2966-3267): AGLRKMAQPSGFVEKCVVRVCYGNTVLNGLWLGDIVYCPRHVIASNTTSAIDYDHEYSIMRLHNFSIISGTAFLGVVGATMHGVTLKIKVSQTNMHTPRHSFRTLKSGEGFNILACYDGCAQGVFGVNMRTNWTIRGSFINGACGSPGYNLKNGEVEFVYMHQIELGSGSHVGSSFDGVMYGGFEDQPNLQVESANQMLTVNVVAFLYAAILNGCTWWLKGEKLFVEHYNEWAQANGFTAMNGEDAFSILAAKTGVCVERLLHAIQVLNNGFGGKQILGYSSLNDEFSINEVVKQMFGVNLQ
smiles,measurement,setting,value
CCCCCCCCCCCCCCCC[N+](C)(C)Cc1ccccc1 [Cetalkonium chloride],IC50,SARS-CoV-2 3CL^pro [1],3.5 ± 0.47 µM
same,inhibition at 100 µM,SARS-CoV-2 3CL^pro [1],> 90%
CCCCCCCCCCCCCCCC[N+](C)(C)C [Cetrimonium bromide],IC50,SARS-CoV-2 3CL^pro [1],12.8 ± 0.63 µM
same,inhibition of protease activity in primary screening,SARS-CoV-2 3CL^pro [1],significantly inhibit
C[N+](C)(C)CCCCCCCCCC[N+](C)(C)C [Decamethonium bromide],IC50,SARS-CoV-2 3CL^pro [1],> 100 µM
same,inhibition against SARS-CoV-2 3CLpro,SARS-CoV-2 3CL^pro [1]; 100 µM,no inhibitory activity
CCCCCCCCCCCC[N+](C)(C)CCOc1ccccc1 [Domiphen bromide],IC50,SARS-CoV-2 3CL^pro [1],45.9 ± 16.5 µM
same,inhibition at 100 µM,SARS-CoV-2 3CL^pro [1],> 90%
CCCCCCCCOc1ccccc1C(=O)Nc1ccc(C(=O)OCC[N+](C)(CC)CC)cc1 [Otilonium bromide],IC50,SARS-CoV-2 3CL^pro [1],27.7 ± 0.33 µM
same,inhibition of protease activity in primary screening,SARS-CoV-2 3CL^pro [1],significantly inhibit
CCCCCCCCCCCCCCCC[N+](C)(C)CCN(Cc1ccc(OC)cc1)c1ncccn1 [Thonzonium bromide],inhibition of protease activity in primary screening,SARS-CoV-2 3CL^pro [1],significantly inhibit
same,IC50,HCoV-229E 3CL^pro,6.47 µM
same,KSV (Stern-Volmer quenching constant),SARS-CoV-2 3CL^pro [2],39600 L/mol
same,Kq (bimolecular quenching rate constant),SARS-CoV-2 3CL^pro [2]; τ0 about 10^-8 s,3.96e+12 M⁻¹ s⁻¹
same,type of inhibition,SARS-CoV-2 3CL^pro [3],non-competitive inhibitor
same,inhibition against SARS-CoV-2 3CLpro in the presence of GSH,SARS-CoV-2 3CL^pro [4]; 1 mM GSH,potent inhibition
same,inhibition against SARS-CoV-2 3CLpro in the presence of DTT,SARS-CoV-2 3CL^pro [4]; 4 mM DTT,potent inhibition
same,Antiparallel (%),SARS-CoV-2 3CL^pro [5]; 50 μM Thonzonium bromide,18.60%
same,Parallel (%),SARS-CoV-2 3CL^pro [5]; 50 μM Thonzonium bromide,6.30%
same,Random coil (%),SARS-CoV-2 3CL^pro [5]; 50 μM Thonzonium bromide,30.70%
same,Total sum (%),SARS-CoV-2 3CL^pro [5]; 50 μM Thonzonium bromide,95.40%
same,α-helix (%),SARS-CoV-2 3CL^pro [5]; 50 μM Thonzonium bromide,25.50%
same,β-turn (%),SARS-CoV-2 3CL^pro [5]; 50 μM Thonzonium bromide,14.20%
same,Antiparallel (%),SARS-CoV-2 3CL^pro [5]; 100 μM Thonzonium bromide,22.00%
same,Parallel (%),SARS-CoV-2 3CL^pro [5]; 100 μM Thonzonium bromide,6.20%
same,Random coil (%),SARS-CoV-2 3CL^pro [5]; 100 μM Thonzonium bromide,32.20%
same,Total sum (%),SARS-CoV-2 3CL^pro [5]; 100 μM Thonzonium bromide,96.10%
same,α-helix (%),SARS-CoV-2 3CL^pro [5]; 100 μM Thonzonium bromide,20.20%
same,β-turn (%),SARS-CoV-2 3CL^pro [5]; 100 μM Thonzonium bromide,15.50%
same,Antiparallel (%),SARS-CoV-2 3CL^pro [5]; 200 μM Thonzonium bromide,33.60%
same,Parallel (%),SARS-CoV-2 3CL^pro [5]; 200 μM Thonzonium bromide,6.30%
same,Random coil (%),SARS-CoV-2 3CL^pro [5]; 200 μM Thonzonium bromide,34.00%
same,Total sum (%),SARS-CoV-2 3CL^pro [5]; 200 μM Thonzonium bromide,102.10%
same,α-helix (%),SARS-CoV-2 3CL^pro [5]; 200 μM Thonzonium bromide,12.30%
same,β-turn (%),SARS-CoV-2 3CL^pro [5]; 200 μM Thonzonium bromide,15.90%
same,inhibitory activity towards CTRC,[6],didn’t exhibit inhibitory activity; also recorded: did not show measurable activity; also recorded: does not inhibit
same,inhibitory activity towards DPP-IV,[7],didn’t exhibit inhibitory activity; also recorded: did not show measurable activity; also recorded: does not inhibit
same,antiviral effect against SARS-CoV-2 in cells,SARS-CoV-2,effective against SARS-CoV-2
